# Key:
# [1] = molecular target: T1, Solute carrier family 22 member 1 (Homo sapiens, UniProt O15245); experiment: Inhibition of human OCT1 expressed in HEK293 cells assessed as decrease in uptake of substrate [3H]MPP+ after 1 min by liquid scintillation counting method; assay type: cell-based
# T1 sequence (O15245 whole entry): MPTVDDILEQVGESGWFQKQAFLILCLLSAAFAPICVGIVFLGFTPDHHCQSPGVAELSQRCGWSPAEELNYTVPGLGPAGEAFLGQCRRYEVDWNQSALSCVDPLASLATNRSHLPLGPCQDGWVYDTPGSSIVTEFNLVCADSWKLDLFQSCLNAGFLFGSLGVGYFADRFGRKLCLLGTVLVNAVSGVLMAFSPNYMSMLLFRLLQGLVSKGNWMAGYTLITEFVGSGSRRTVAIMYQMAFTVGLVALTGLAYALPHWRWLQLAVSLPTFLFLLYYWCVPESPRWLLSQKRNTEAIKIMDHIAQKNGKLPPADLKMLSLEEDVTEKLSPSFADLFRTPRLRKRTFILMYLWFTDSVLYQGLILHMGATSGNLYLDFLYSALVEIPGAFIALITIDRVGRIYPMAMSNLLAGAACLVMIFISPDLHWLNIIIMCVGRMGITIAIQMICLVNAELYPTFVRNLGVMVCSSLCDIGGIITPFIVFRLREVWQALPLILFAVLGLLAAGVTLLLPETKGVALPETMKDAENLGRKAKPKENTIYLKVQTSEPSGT
# Summary of the method: (§1)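 Stably transfected HEK293 cells expressing hOCT1, hOCT2 or hOCT3; 1 min uptake of [3H]MPP+ (1 μM) measured across inhibitor concentrations 10^-8 to 10^-2.5 M. Signal corrected for nonspecific background in empty-vector control cells; data as mean ± SD; IC50 obtained by nonlinear regression.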
# [2] = molecular target: T2, Solute carrier family 22 member 3 (Homo sapiens, UniProt O75751); experiment: Inhibition of human OCT3 expressed in HEK293 cells assessed as decrease in uptake of substrate [3H]MPP+ after 1 min by liquid scintillation counting method; assay type: cell-based; summary of the method: as §1
# T2 sequence (O75751 whole entry): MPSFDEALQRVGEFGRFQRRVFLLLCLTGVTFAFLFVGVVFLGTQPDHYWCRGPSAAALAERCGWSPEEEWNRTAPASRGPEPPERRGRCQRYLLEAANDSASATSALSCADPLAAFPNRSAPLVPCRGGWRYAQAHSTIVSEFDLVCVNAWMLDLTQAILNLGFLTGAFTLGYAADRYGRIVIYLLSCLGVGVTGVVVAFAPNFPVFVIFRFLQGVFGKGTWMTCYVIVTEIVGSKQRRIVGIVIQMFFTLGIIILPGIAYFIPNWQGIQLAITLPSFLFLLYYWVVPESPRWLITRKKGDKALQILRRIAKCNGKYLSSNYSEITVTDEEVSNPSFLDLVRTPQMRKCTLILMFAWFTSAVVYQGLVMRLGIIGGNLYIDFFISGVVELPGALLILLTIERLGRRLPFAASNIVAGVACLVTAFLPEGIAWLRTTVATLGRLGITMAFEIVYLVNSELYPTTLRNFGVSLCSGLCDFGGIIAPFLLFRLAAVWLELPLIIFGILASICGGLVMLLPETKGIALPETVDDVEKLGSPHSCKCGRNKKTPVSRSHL
# Homo sapiens [3] = species on record: Homo sapiens; experiment: Selectivity ratio of IC50 for human OCT1 expressed in HEK293 cells to IC50 for human OCT3 expressed in HEK293 cells; assay type: cell-based
# [4] = molecular target: T3, Solute carrier family 22 member 2 (Homo sapiens, UniProt O15244); experiment: Inhibition of human OCT2 expressed in HEK293 cells assessed as decrease in uptake of substrate [3H]MPP+ after 1 min by liquid scintillation counting method; assay type: cell-based; summary of the method: as §1
# T3 sequence (O15244 whole entry): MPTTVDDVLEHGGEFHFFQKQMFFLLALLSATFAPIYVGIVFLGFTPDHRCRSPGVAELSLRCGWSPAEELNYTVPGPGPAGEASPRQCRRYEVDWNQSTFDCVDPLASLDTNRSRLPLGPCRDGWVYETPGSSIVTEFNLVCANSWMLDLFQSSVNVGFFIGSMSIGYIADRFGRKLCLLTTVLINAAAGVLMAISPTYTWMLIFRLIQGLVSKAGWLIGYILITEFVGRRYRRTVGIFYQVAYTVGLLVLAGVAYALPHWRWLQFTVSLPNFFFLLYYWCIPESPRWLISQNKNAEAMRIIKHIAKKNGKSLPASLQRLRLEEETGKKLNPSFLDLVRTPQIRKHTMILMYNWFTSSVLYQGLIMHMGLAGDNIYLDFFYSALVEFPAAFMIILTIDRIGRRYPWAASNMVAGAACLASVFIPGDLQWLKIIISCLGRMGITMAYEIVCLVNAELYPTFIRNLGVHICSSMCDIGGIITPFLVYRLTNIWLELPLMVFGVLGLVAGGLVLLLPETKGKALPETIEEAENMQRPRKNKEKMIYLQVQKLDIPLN
# Homo sapiens [5] = species on record: Homo sapiens; experiment: Selectivity ratio of IC50 for human OCT2 expressed in HEK293 cells to IC50 for human OCT3 expressed in HEK293 cells; assay type: cell-based
# [6] = molecular target: T2, Solute carrier family 22 member 3; experiment: Competitive inhibition of human OCT3 expressed in HEK293 cells up to 10 uM in presence of varying concentration of MPP+ by Lineweaver-Burk plot analysis; assay type: cell-based
# Summary of the method: (§2)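 HEK293 cells stably expressing hOCT3; 1 min cellular accumulation of MPP+ (1-150 μM) with or without inhibitor at two concentrations. Uptake corrected for background in non-transporter-expressing control cells. Saturation curves fitted by nonlinear regression to a mixed-model inhibition equation to define mode of inhibition; Lineweaver-Burk transforms used for display.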
# [7] = molecular target: T2, Solute carrier family 22 member 3; experiment: Competitive inhibition of human OCT3 expressed in HEK293 cells up to 25 uM in presence of varying concentration of MPP+ by Lineweaver-Burk plot analysis; assay type: cell-based; summary of the method: as §2
# [8] = molecular target: T2, Solute carrier family 22 member 3; experiment: Inhibition of OCT3 (unknown origin)
# [9] = molecular target: T2, Solute carrier family 22 member 3; experiment: Competitive inhibition of human OCT3 expressed in HEK293 cells in presence of varying concentration of MPP+ by Lineweaver-Burk plot analysis; assay type: cell-based; summary of the method: as §2
Compound,IC50 [1],IC50 [2],IC50 [4],inhibition (INH) [6],inhibition (INH) [7],IC50 [8],inhibition (INH) [9],Ratio IC50 (Homo sapiens [3]),Ratio IC50 (Homo sapiens [5])
N=C(N)Nc1ccc(Cc2ccccc2)cc1,762 µM,452 µM,96.2 µM,,,,,< 5,< 5
N=C(N)Nc1ccc(F)cc1,22.6 µM,27.8 µM,48.3 µM,,,,,< 5,< 5
N=C(N)N [GUANIDINE],,,,,,2200 to 6200 µM,,,
N=C(N)Nc1cccc(Cl)c1,,,,,,,,< 5,8
N=C(N)Nc1ccccc1 [PHENYLGUANIDINE],41.1 µM,99.8 µM,89 µM,,,,,< 5,< 5
C=C[C@H]1C[N@@]2CC[C@H]1C[C@H]2[C@H](O)c1ccnc2ccc(OC)cc12 [QUININE],,,,,,,Active,,

# Second part, led by results:
IC50 [1],IC50 [2],IC50 [4],inhibition (INH) [6],inhibition (INH) [7],IC50 [8],inhibition (INH) [9],Compound,Ratio IC50 (Homo sapiens [3]),Ratio IC50 (Homo sapiens [5])
10 µM,4.6 µM,9.3 µM,,,,,Cc1ccc(NC(=N)N)cc1,< 5,< 5
0.9 µM,2.2 µM,8.3 µM,Active,,,,CC(C)(C)c1ccc(N=C(N)N)cc1,< 5,< 5
10 µM,2.8 µM,18.9 µM,,Active,,,N=C(N)Nc1ccc(Cl)cc1,< 5,6
6.3 µM,4.8 µM,11.3 µM,,,,,N=C(N)Nc1ccc(Br)cc1,< 5,< 5
2.4 µM,1.5 µM,4.4 µM,,,,,NC(N)=Nc1ccc(I)cc1,< 5,< 5
13.7 µM,7.6 µM,60.5 µM,,,,,NC(N)=Nc1cccc(Cl)c1,,
